Measurements: ChEMBL document CHEMBL4330187, “Synthesis of 5-Thio-α-GalCer Analogues with Fluorinated Acyl Chain on Lipid Residue and Their Biological Evaluation” (2019)
Activity calls are given as the source filed them. No cut-off for these calls is given here.

Key:
Mus musculus [1] = assay: Immunomodulatory activity in C57BL/6 mouse assessed as increase in IFN-gamma secretion in serum at 100 ug/kg, ip by ELISA; format: functional, organism-based
In short: (§1)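 Glycolipid given once i.p. to B6 mice at 100 μg/kg in 0.1 mL vehicle. Serum IL-4 and IFN-γ followed over time after injection, three mice per group, each serum sampled individually. IFN-γ/IL-4 selectivity expressed two ways: ratio of areas under the time–concentration curves, and ratio of peak (maximum) production.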

Mus musculus [2] = assay: Immunomodulatory activity in C57BL/6 mouse assessed as increase in IL-4 secretion in serum at 100 ug/kg, ip by ELISA; format: functional, organism-based; in short: as §1
Mus musculus [3] = assay: Immunomodulatory activity in C57BL/6 mouse assessed as increase in IL-4 secretion in serum at 100 ug/kg, ip after 3 hrs by ELISA; format: functional, organism-based; in short: as §1
Mus musculus [4] = assay: Immunomodulatory activity in C57BL/6 mouse assessed as serum IFNgamma/IL-4 maximum productivity ratio at 100 ug/kg, ip by ELISA; format: functional; in short: as §1
Mus musculus [5] = assay: Immunomodulatory activity in C57BL/6 mouse assessed as serum IFNgamma/IL-4 AUC ratio at 100 ug/kg, ip by ELISA; format: functional; in short: as §1

| Compound | Activity (Mus musculus [1]) | Activity (Mus musculus [2]) | Activity (Mus musculus [3]) | Ratio (Mus musculus [4]) | Ratio (Mus musculus [5]) |
| --- | --- | --- | --- | --- | --- |
| CCCCCCCCCCCCCC[C@@H](O)[C@@H](O)[C@H](CO[C@H]1O[C@H](CO)[C@H](O)[C@H](O)[C@H]1O)NC(=O)C(F)(F)C(F)(F)C(F)(F)C(F)(F)C(F)(F)C(F)(F)C(F)(F)C(F)(F)C(F)(F)C(F)(F)C(F)(F)C(F)(F)C(F)(F)F | inactive | inactive | – | – | – |
| CCCCCCCCCCCCCC[C@@H](O)[C@@H](O)[C@H](CO[C@H]1O[C@H](CO)[C@H](O)[C@H](O)[C@H]1O)NC(=O)CCCCCCC(F)(F)F | inactive | inactive | – | – | – |
| CCCCCCCCCCCCCCCCCCCCCCCCCC(=O)N[C@@H](CO[C@H]1O[C@H](CO)[C@H](O)[C@H](O)[C@H]1O)[C@H](O)[C@H](O)CCCCCCCCCCCCCC [RGI-7000] | Active | – | Active | 2.8 | 12.1 |
| CCCCCCCCCCCCCC[C@@H](O)[C@@H](O)[C@H](CO[C@H]1S[C@H](CO)[C@H](O)[C@H](O)[C@H]1O)NC(=O)CCCCCCC(F)(F)F | inactive | inactive | – | – | – |
| CCCCCCCCCCCCCC[C@@H](O)[C@@H](O)[C@H](CO[C@H]1S[C@H](CO)[C@H](O)[C@H](O)[C@H]1O)NC(=O)C(F)(F)C(F)(F)C(F)(F)C(F)(F)C(F)(F)C(F)(F)C(F)(F)F | – | – | – | 9 | 26.7 |
| CCCCCCCCCCCCCC[C@@H](O)[C@@H](O)[C@H](CO[C@H]1S[C@H](CO)[C@H](O)[C@H](O)[C@H]1O)NC(=O)C(F)(F)C(F)(F)C(F)(F)C(F)(F)C(F)(F)C(F)(F)C(F)(F)C(F)(F)C(F)(F)C(F)(F)C(F)(F)C(F)(F)C(F)(F)F | – | – | – | 0.59 | 0.58 |
| CCCCCCCCCCCCCC[C@@H](O)[C@@H](O)[C@H](CO[C@H]1O[C@H](CO)[C@H](O)[C@H](O)[C@H]1O)NC(=O)C(F)(F)C(F)(F)C(F)(F)C(F)(F)C(F)(F)C(F)(F)C(F)(F)F | – | – | – | 3.4 | 5.8 |
